ChEMBL document CHEMBL1151181, “New sesterterpenes from the Antarctic sponge Suberites sp” (2004)

What was measured:
Format in all cases: functional
K562 = assay: Cytotoxicity against human K562 cells by MTT method; settings: read-out: LC50 (the source's name)
How it was run: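 Human leukemia K562 cell line, MTT read-out; value expressed as LC50 in µg/mL.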

Bacillus subtilis = assay: Antimicrobial activity against Bacillus subtilis at 25 ug by paper-disk method; settings: read-out: IZ
How it was run: (§1)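 Paper-disk diffusion assay with 25 µg of compound per disk; activity read as diameter of the growth-inhibition zone in mm. The Streptococcus strain is given only as Streptococcus sp.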

Candida albicans = assay: Antimicrobial activity against Candida albicans at 25 ug by paper-disk method; settings: read-out: IZ; how it was run: as §1
Escherichia coli = assay: Antimicrobial activity against Escherichia coli at 25 ug by paper-disk method; settings: read-out: IZ; how it was run: as §1
Staphylococcus aureus = assay: Antimicrobial activity against Staphylococcus aureus at 25 ug by paper-disk method; settings: read-out: IZ; how it was run: as §1
Streptococcus = assay: Antimicrobial activity against Streptococcus at 25 ug by paper-disk method; settings: read-out: IZ; how it was run: as §1

| Structure (SMILES) | CC50 (K562) [µg/mL] | zone of inhibition at 25 µg/disc (Bacillus subtilis) [mm] | zone of inhibition at 25 µg/disc (Candida albicans) [mm] | zone of inhibition at 25 µg/disc (Escherichia coli) [mm] | zone of inhibition at 25 µg/disc (Staphylococcus aureus) [mm] | zone of inhibition at 25 µg/disc (Streptococcus) [mm] |
| --- | --- | --- | --- | --- | --- | --- |
| CC(=O)O[C@@H]1C[C@@]2(C)CC(c3ccc(C)c(O)c3)=CC[C@H]2[C@@]2(C)CCCC(C)(C)[C@H]12 [SUBERIPHENOL] | > 100 | < 3 | < 3 | < 3 | < 3 | < 3 |
| CC(=O)O[C@@H]1C=C(C)C(=O)C[C@H]1[C@@]1(O)CC[C@@H]2[C@@](C)(C[C@@H](OC(C)=O)[C@H]3C(C)(C)CCC[C@]23C)C1 |  | < 3 | < 3 | < 3 | < 3 | < 3 |
| CC(=O)O[C@@H]1C[C@@]2(C)CC([C@@H]3CC(=O)C(C)=C[C@H]3O)=CC[C@H]2[C@@]2(C)CCCC(C)(C)[C@H]12 [SUBERITENONE C] | > 100 | < 3 | < 3 | < 3 | < 3 | < 3 |
